These results are taken from ChEMBL document CHEMBL2331350, “Conjugation to 4-aminoquinoline improves the anti-trypanosomal activity of Deferiprone-type iron chelators” (Bioorg Med Chem, 2013).

For data set [1], the system named is Plasmodium falciparum. As to the kind of experiment: Antimalarial activity against Plasmodium falciparum ITG2G1. It counts as functional.
Data set [2] can be described thus: Lipophilicity, log P of the compound. The class given is physicochemical. As to conditions: octanol/water.
A short description of data set [3]: Cytotoxicity against human K562 cells. The class given is cell-based.
Data set [4] is described as follows: Selectivity index, ratio of GI50 for human K562 cells to GI50 for Plasmodium falciparum ITG2G1. It counts as toxicity, cell-based. The following applies: read-out: RatioGI50.
The nature of data set [5]: Selectivity index, ratio of GI50 for human HL60 cells to GI50 for Trypanosoma cruzi trypomastigotes. It counts as toxicity, cell-based, HL-60. The following applies: read-out: RatioGI50.
Data set [6] deals with Trypanosoma cruzi. As to the kind of experiment: Antitrypanosomal activity against Trypanosoma cruzi trypomastigotes after 24 hrs by MTT assay. It counts as functional. Put shortly: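 T. cruzi trypomastigotes counted by hemocytometer, seeded at 1 × 10⁶ per well; compounds up to 100 µM for 24 h at 37 °C, 5% CO2. Viability from MTT conversion to formazan. Benznidazole positive control; GI50 with 95% CI.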
In general terms: Tetrazolium assays rely on reduction of a dye to a coloured formazan, in cell work by metabolically active cells.

Data set [7] is described as follows: Selectivity index, ratio of GI50 for human HL60 cells to GI50 for Leishmania infantum MHOM/BR/1972/LD promastigotes. It counts as toxicity, cell-based, HL-60. As to conditions: read-out: RatioGI50.
A short description of data set [8]: Selectivity index, ratio of GI50 for human HL60 cells to GI50 for Trypanosoma brucei TC211. The class given is toxicity, cell-based, HL-60. As to conditions: read-out: RatioGI50.
The subject of data set [9] is Leishmania infantum. The data set is described as follows: Antileishmanial activity against Leishmania infantum MHOM/BR/1972/LD promastigotes after 48 hrs by MTT assay. The class given is functional.
The test system of data set [10] is Trypanosoma brucei. As to the kind of experiment: Antitrypanosomal activity against Trypanosoma brucei TC211 after 24 hrs by alamar blue assay. The class given is functional. The following applies: TC211, 24 h. A digest of the protocol: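 Bloodstream T. brucei TC211 in Baltz medium with 16.7% heat-inactivated FBS, seeded at 10⁴ cells/mL with compounds in DMSO (final 0.5%; DMSO-only controls). Alamar Blue added after 24 h, then 48 h incubation; absorbance 570 nm, reference 630 nm. Melarsoprol positive control; GI50 with 95% CI.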
Background: Resazurin is reduced to fluorescent resorufin, in cell work by metabolically active cells.

Data set [11] in a line: Cytotoxicity against human HL60 cells by alamar blue assay. It counts as cell-based, HL-60. A digest of the protocol: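 HL-60 cells in RPMI 1640 with 2 mM L-glutamine and 16.7% FBS at 37 °C, 5% CO2, seeded at 10⁵ cells/mL. Viability with Alamar Blue read as in the T. brucei assay (570 nm, reference 630 nm); GI50.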
A short description of data set [12]: Iron cheating activity assessed as pFe3+ value at pH 7.45 by spectrophotometry. The class given is functional. A digest of the protocol: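 Automated spectrophotometric titration at 25 °C, 0.1 M KCl, pH 2–12 in 0.1-unit steps, 5 min equilibration for stability constants, 50 mm cuvette; […], total iron 1 mM; data fitted with pHab; pFe³⁺ defined at 10⁻⁶ M metal and 10⁻⁵ M ligand.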

Data set [13] has as its system Trypanosoma brucei. The data set is described as follows: Iron cheating activity in Trypanosoma brucei bloodstream forms assessed as increase in fluorescein-labeled transferrin at 25 uM in presence of 16.7% heat inactivated FBS after 24 hrs by flow cytometry relative to untreated control. The class given is functional. Put shortly:
(§1)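 Bloodstream T. brucei (5 × 10⁵/mL) exposed 24 h in Baltz medium/16.7% heat-inactivated FBS to 50 µM chelator, 25 µM DFO or DMSO control. Washed cells then given 50 µg/mL fluorescein-transferrin in Baltz/2% BSA for 2 h, washed, fixed in 2% formaldehyde/0.05% glutaraldehyde, analysed by flow cytometry.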
A general note: A flow cytometer gives signals particle by particle.

The subject of data set [14] is Leishmania infantum. The data set is described as follows: Antileishmanial activity against Leishmania infantum MHOM/BR/1972/LD intracellular amastigotes at 60 uM after 120 hrs by light microscopy.
Data set [15] relates to Trypanosoma cruzi. The data set is described as follows: Antitrypanosomal activity against Trypanosoma cruzi trypomastigotes after 24 hrs by MTT assay relative to Deferiprone. It counts as functional.
Data set [16] has as its system Trypanosoma brucei. As to the kind of experiment: Antitrypanosomal activity against Trypanosoma brucei TC211 after 24 hrs by alamar blue assay relative to Deferiprone. It counts as functional.
Data set [17] has as its system Trypanosoma cruzi. The data set is described as follows: Antitrypanosomal activity against Trypanosoma cruzi trypomastigotes after 24 hrs by MTT assay relative to Chloroquine. It counts as functional.
The test system of data set [18] is Trypanosoma brucei. As to the kind of experiment: Antitrypanosomal activity against Trypanosoma brucei TC211 after 24 hrs by alamar blue assay relative to Chloroquine. It counts as functional.
Data set [19] concerns Trypanosoma brucei. As to the kind of experiment: Antitrypanosomal activity against Trypanosoma brucei TC211 after 24 hrs in presence of FeCl3 by alamar blue assay. The class given is functional, organism-based.
For data set [20], the system named is Trypanosoma brucei. As to the kind of experiment: Iron cheating activity in Trypanosoma brucei bloodstream forms assessed as increase in fluorescein-labeled transferrin at 50 uM in presence of 16.7% heat inactivated FBS after 24 hrs by flow cytometry relative to untreated control. It counts as functional. A digest of the protocol:
as §1

As a reminder, the GI50 is the concentration giving 50% growth inhibition. A higher GI50 goes with lower sensitivity of the cells. As usually defined, the logP is a log measure of how a compound divides between an organic and an aqueous phase.

Activity calls are given as the source filed them. The calls are words filed in the database; no cut-off is given here.

Turning to `Cc1c(O)c(=O)ccn1CCNc1ccnc2cc(Cl)ccc12`, the GI50 was determined as 7 µM in data set [1] and 182 µM in [3]. Further, the logP in [2] came to 1.08. The selectivity ratio in [4] is 26.
In the case of `CCCCCCCCCCn1ccc(=O)c(O)c1C`, the selectivity ratio in data set [5] was 8; in data set [7], 9; in data set [8], 5. Further, the GI50 came to 0.8 µM in data set [6], 0.7 µM in [9], 1.4 µM in data set [10] and 6.3 µM in [11].
In turn, `C[C@@H]1[C@H](O)[C@@H](C)/C=C/C=C/C=C/C=C/C=C/C=C/C=C/[C@H](O[C@@H]2O[C@H](C)[C@@H](O)[C@H](N)[C@@H]2O)C[C@@H]2O[C@](O)(C[C@@H](O)C[C@@H](O)[C@H](O)CC[C@@H](O)C[C@@H](O)CC(=O)O[C@H]1C)C[C@H](O)[C@H]2C(=O)O` [AMPHOTERICIN B] had a GI50 in data set [9] of 0.17 µM.
On to `NCCCCNc1ccnc2cc(Cl)ccc12`, for which the GI50 in data set [6] was 46.3 µM; in data set [9], 42.4 µM; in data set [10], 15.8 µM; in data set [11], more than 100 µM.
Compound `O=C(Cn1ccnc1[N+](=O)[O-])NCc1ccccc1` [BENZNIDAZOLE] came in with a GI50 in [6] of 441 µM.
As to `Cc1cc(NC(=O)CCCn2ccc(=O)c(O)c2C)c2ccccc2n1`, the GI50 in data set [1] is 6 µM; in [3], 128 µM. Also, the logP in data set [2] turned out to be 1.28. Further, the selectivity ratio in [4] came to 21.
For `CCN(CC)CCCC(C)Nc1ccnc2cc(Cl)ccc12` (configuration not stated) [CHLOROQUINE], the figures for the GI50 in data set [6], in data set [9] and in data set [10] were 22.2 µM, 3.7 µM and 15.6 µM, respectively.
For the compound `Cc1cc(NCCCCn2ccc(=O)c(O)c2C)c2ccccc2n1`, the Activity in [12] came out at 21.1. In addition, the GI50 in data set [1] is 9 µM; in data set [3] it was 204 µM. The same compound showed a logP in data set [2] of -0.48. For the same compound, the selectivity ratio in data set [4] turned out to be 23.
Turning to `CC(=O)N(O)CCCCCNC(=O)CCC(=O)N(O)CCCCCNC(=O)CCC(=O)N(O)CCCCCN` [DEFEROXAMINE], in data set [12], the Activity worked out at 26.6. The GI50 in data set [1] was determined as 28 µM; in [9] it was 150 µM; in data set [10] it was 2.9 µM; in [3], 33.1 µM; in data set [11], 18.4 µM. The “fold change (FC)” value in data set [13] is 2.
`Cc1c(O)c(=O)ccn1CCCNc1ccnc2cc(Cl)ccc12` had a logP in [2] of 1.32.
Turning to `Cc1c(O)c(=O)ccn1CCCCNc1ccnc2cc(Cl)ccc12`, the selectivity ratio was found to be 8 in data set [5], 2 in [7], 13 in data set [8] and 16 in data set [4]. The GI50 is 6.5 µM in data set [6]; 2.4 µM in data set [1]; 27.1 µM in data set [9]; 3.8 µM in [10]; 38.2 µM in data set [3]; 50.3 µM in [11]. Further, in data set [14], the result was inactive. Moreover, the Ratio in data set [15] is given as more than 15; in data set [16], more than 25; in [17], 4; in data set [18], 4. Also, the logP in [2] was found to be 1.4.
For `Cc1c(O)c(=O)ccn1CCCCNc1ccnc2ccccc12`, in data set [19], the outcome was inactive. In addition, the GI50 in [6] is more than 100 µM; in data set [1] it was 1.6 µM; in data set [9] it was more than 100 µM; in [10], 7.6 µM; in data set [3] it was 27.1 µM; in [11] it was more than 100 µM. The results for the selectivity ratio in data set [8] and in data set [4] were more than 13 and 17, respectively. In addition, the “fold change (FC)” value in data set [20] came to 1.6. The same compound registered a logP in [2] of 1.25.
As to `Cc1c(O)c(=O)ccn1C` [DEFERIPRONE], the Activity in data set [12] turned out to be 19.3. Besides, the GI50 in [6] was more than 100 µM; in data set [1] it was 67 µM; in [9], more than 100 µM; in data set [10] it was more than 100 µM; in data set [11] it was more than 100 µM.
For `Cc1c(O)c(=O)ccn1CCN`, the GI50 was more than 100 µM in [6], more than 100 µM in data set [9], more than 100 µM in [10] and 111 µM in [11].
As for `Nc1nc(N)nc(Nc2ccc([As]3SCC(CO)S3)cc2)n1` (configuration not stated) [MELARSOPROL], in data set [10], growth was halved (GI50) at 0.0038 µM.
On to `CCCCCCCCn1ccc(=O)c(O)c1C`, for which the selectivity ratio came to 4 in [5], 4 in data set [7] and 3 in data set [8]. For the same compound, the GI50 in data set [6] was 3 µM; in data set [9], 3.2 µM; in [10] it was 3.6 µM; in data set [11], 11.2 µM.
